Bioassay records from PubChem.
Only some compounds are listed: those with a hit (about 1.5% of all), similar ones and a draw of the others.
CHT inh – human CHT choline transport inhibition | B-score at 10 µM | Q9GZV3 | actives 0.86% (n = 310,000) | AID 488975 | CHT-expressing cells, membrane potential dye, choline response; active compounds read low;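 active = B-score over 3 SD under the library average, and starting fluorescence ratio not unusually high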;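 note: choline stimulus applied at its EC90 after an EC20 pre-addition; B-score computed on integrated fluorescence ratio after choline addition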
T cell modulator – T cell immune modulators affecting CD8 T cell-vesicle binding | 2C CD8+ T cell-vesicle binding, flow cytometry; active compounds read low | AID 2052 | response (vesicle binding), % at 7 µM | actives 0.068% (n = 330,000);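 active = response, share of CD8 T cells binding vesicles, and their 90th percentile fluorescence all below set limits, cut at about 80% in these data, passing the limit was not always enough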;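 note: values below 100% mean blocked vesicle binding to the CD8+ T cells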
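Benchmarks: naked versus QL9-loaded vesicles / Assay system: purified 2C TCR transgenic mouse naive CD8+ T cells / Technique: high-throughput flow cytometry with anti-B7-1 and anti-CD8 staining / Timing: Cell–vesicle co-incubation 1.5 h at 37 °C, staining 20 min on ice / Read-out: percent CD8+ FL2 mean versus row control / Probe or stimulus: QL9-loaded Drosophila micro-vesicles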
VLA-4 inh – inhibition in a human VLA-4 binding assay. P13612. VLA-4 expressing cells, ligand binding flow cytometry. inhibition, % (about 7 µM as worked out from the volumes in the protocol). actives 0.2% (n = 330,000). AID 2557; in the data active = inhibition above about 50%
Target sequence (P13612 whole entry, looked up): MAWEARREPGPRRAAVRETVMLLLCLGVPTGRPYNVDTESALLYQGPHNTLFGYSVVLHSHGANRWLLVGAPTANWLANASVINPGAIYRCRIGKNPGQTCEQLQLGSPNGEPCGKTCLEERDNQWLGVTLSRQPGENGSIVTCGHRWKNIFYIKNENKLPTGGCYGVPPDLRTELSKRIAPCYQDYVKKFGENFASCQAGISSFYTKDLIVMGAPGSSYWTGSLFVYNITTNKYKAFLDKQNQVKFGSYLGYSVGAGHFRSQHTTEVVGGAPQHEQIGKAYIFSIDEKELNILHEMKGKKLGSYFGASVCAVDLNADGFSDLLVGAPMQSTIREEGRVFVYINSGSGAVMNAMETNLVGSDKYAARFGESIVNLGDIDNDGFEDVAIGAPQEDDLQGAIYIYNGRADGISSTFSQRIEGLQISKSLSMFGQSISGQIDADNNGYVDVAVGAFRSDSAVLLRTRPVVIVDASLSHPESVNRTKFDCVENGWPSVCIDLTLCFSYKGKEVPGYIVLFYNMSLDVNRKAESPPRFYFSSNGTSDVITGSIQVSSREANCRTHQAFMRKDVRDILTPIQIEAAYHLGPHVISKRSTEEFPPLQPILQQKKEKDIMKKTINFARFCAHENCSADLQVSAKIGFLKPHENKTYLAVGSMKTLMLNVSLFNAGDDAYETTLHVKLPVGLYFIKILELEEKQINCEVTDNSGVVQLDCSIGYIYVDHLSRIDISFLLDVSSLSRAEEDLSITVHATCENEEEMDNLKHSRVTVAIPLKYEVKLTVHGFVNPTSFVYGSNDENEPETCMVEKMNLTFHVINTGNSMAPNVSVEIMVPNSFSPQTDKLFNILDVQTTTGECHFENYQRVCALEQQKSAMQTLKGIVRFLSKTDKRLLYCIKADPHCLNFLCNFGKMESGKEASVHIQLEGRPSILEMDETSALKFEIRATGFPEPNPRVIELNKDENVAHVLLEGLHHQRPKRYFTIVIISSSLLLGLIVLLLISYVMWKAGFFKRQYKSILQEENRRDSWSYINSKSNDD
CHT allo act – allosterically activates the human high affinity choline transporter. actives 0.49% (n = 310,000). CHT-expressing cells, membrane potential dye, choline EC20; active compounds read high; LV-AA mutant CHT in HEK293 cells. Q9GZV3. AID 488977. B-score at 10 µM;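 active = initial fluorescence not abnormally high and integrated response B-score, plate-corrected, over 3 SD above library mean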
CHT inh conf – confirmation of human choline transporter CHT inhibitors; shares compounds with CHT inh; CHT-expressing cells, choline membrane potential dye; LV-to-AA substituted CHT, HEK293 cells; CHT activity remaining % of control (active compounds read low), % at 10 µM; actives 70% (n = 2,400);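 active = choline transporter activity left, mean of duplicates at 10 µM, below buffer-only control mean minus 3 SD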;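 note: depolarization triggered by choline at its EC90 following an EC20 pre-addition; 0% = hemicholinium-3 full block and 100% = buffer-only control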
HEK293 CHT ctr – activity in parental HEK293 cells lacking CHT; shares compounds with CHT inh; membrane potential dye, choline response; active = decrease or increase beyond buffer ±3SD; membrane potential ratio readout (active if shifted either direction beyond buffer ±3SD; no single direction) at 10 µM; actives 4% (n = 2,400); AID 493222;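 note: parental cells lack the transporter so any hit is non-specific; ratio is peak minus trough fluorescence over baseline after EC90 choline challenge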
The depositor's hits bear a star; i = inactive; . = not tested or not shown.

SMILES	CHT inh	T cell modulator	VLA-4 inh	CHT allo act	CHT inh conf	HEK293 CHT ctr
NC(=O)CC(NC(=O)c1cccc(Br)c1)c1ccc(N2CCCCCC2)c([N+](=O)[O-])c1 (centres undefined)	i	558.3	7.1	i	.	.
O=C(c1cccc(Cl)c1)C1CCCN(C(=O)c2ccc3c(c2)OCO3)C1 (centres undefined)	i	218.7	5.6	i	.	.
NS(=O)(=O)c1ccc(CNC(=S)NC2CC2)cc1	i	118.0	8.3	i	.	.
O=C(NNc1cc(Br)c(O)c(Br)c1)c1ccccc1	-7.37*	515.2	-7.2	i	47.3%*	i
O=C(NCc1ccccc1)C(c1ccncc1)N(C(=O)c1csnn1)c1cccc(F)c1 (centres undefined)	i	570.4	10.4	i	.	.
O=C(NCC1CCCO1)c1sc(=S)n2c1[nH]c(=O)c1ccc(C(=O)N3CCCCC3)cc12 (centres undefined)	i	473.9	33.4	i	.	.
CC(C)Nc1nc(Cl)nc(N(C#N)CN2C(=O)c3ccccc3C2=O)n1	-6.88*	102.1	-4.6	i	40.0%*	i
CCOC(=O)CSC1=C(C#N)C(c2ccccc2)C(C(C)=O)=C(C)N1 (centres undefined)	-5.7*	312.0	-14.0	i	i	i
N#CC1=C(N)SC(N)=C(C#N)C1Cc1ccccc1	i	370.3	-81.2	i	.	.
Cc1ccc(S(=O)(=O)Nc2nc3ccccc3nc2NCc2ccco2)cc1C	-5.03*	208.1	15.4	i	i	i
COc1cc(/C=C2\SC(=Nc3ccccc3OC)NC2=O)ccc1O	-5.39*	189.2	11.0	i	i	i
O=C(O)CCN1C(=O)CC(N2C(=O)/C(=C/c3ccc(Cl)cc3)SC2=S)C1=O (centres undefined)	-6.21*	201.7	2.3	i	58.2%*	i
CCn1c(SCc2ccccc2)nnc1-c1ccc(S(=O)(=O)N2CCCCC2)cc1	-5.95*	753.6	5.3	i	i	i
O=C(NCCc1ccccc1)c1ccc2c(=O)[nH]c3c(C(=O)NCC4CCCO4)sc(=S)n3c2c1 (centres undefined)	-10.3*	372.0	1.8	i	-19.4%*	i
COc1ccc2c(c1)OC[C@H]1[C@H]2N2C(=O)CN(CCc3c[nH]c4ccccc34)C(=O)[C@@]2(C)[C@H]1c1ccccc1	.	253.1	7.2	.	.	.
CC(C)c1ccc(-c2nc3ccccc3s2)cc1	-8.43*	176.8	3.2	i	i	i
CC(C)(C)n1ncc2c(=O)n(CC(=O)OCc3ccccc3)cnc21	-6.71*	116.0	4.5	i	i	i
O=C(c1ccc([N+](=O)[O-])cc1)N1CCCC1	i	172.9	10.2	i	.	.
CC(C)(C)n1nnnc1C(c1cccc(C#N)c1)N1CCCCCC1 (centres undefined)	i	328.7	6.1	i	.	.
O=C(O)c1cc([N+](=O)[O-])cc([N+](=O)[O-])c1N1CCN(c2cccc(C(F)(F)F)c2)CC1	-5.27*	242.7	0.6	i	i	i
CCCn1c(SCc2cc(=O)oc3ccc4ccccc4c23)n[nH]c1=O	-5.38*	233.8	-17.6	i	i	i
NS(=O)(=O)c1ccc(CCNC(=O)c2ccc(-c3ccccc3)cc2)cc1	i	277.2	18.1	i	.	.
Cc1cc(=O)oc2c3c(cc(OCC(=O)N[C@@H](C)C(=O)O)c12)OC(C)(C)CC3	i	157.0	-6.7	i	.	.
CN1CCN(c2nc(-c3ccccc3Cl)nc3ccccc23)CC1	i	168.0	6.3	i	.	.
COCCSc1nnc(NC(=O)c2ccc(OC)c([N+](=O)[O-])c2)s1	i	i	28.8	i	.	.
SMILES	CHT inh	T cell modulator	VLA-4 inh	CHT allo act	CHT inh conf	HEK293 CHT ctr
Cc1ccc(C)c(N(CC(=O)NC(C)C)C(=O)CCC(=O)Nc2ccccn2)c1	i	251.4	5.9	i	.	.
COc1ccccc1C(c1nnnn1CC1CCCO1)N1CCC(C(N)=O)CC1 (centres undefined)	i	500.0	-3.4	i	.	.
CC(C)NC(=O)C1COc2ccccc2O1 (centres undefined)	i	263.2	11.1	i	.	.
Cc1ccc(C(=O)NCC(=O)NCCCc2ccccc2)cc1	-5.05*	146.2	12.0	i	57.4%*	i
O=C(Cc1ccc(-n2c(=O)c3ccccc3n(Cc3ccccc3F)c2=O)cc1)NCC1CCCO1 (centres undefined)	-7.85*	500.4	20.0	i	41.3%*	i
CCN(C[C@H]1N[C@@](CC)(C(=O)OC)[C@H]2C(=O)N(Cc3ccccc3)C(=O)[C@@H]12)C(=O)c1ccccc1	.	264.2	-7.6	.	.	.
NS(=O)(=O)c1ccc(N2CCN(C(=O)c3ccco3)CC2)nc1	.	445.4	-2.2	.	.	.
N#C/C(=N\Nc1ccc(F)cc1)C(=O)C1CC1	-6.22*	434.5	-1.4	i	50.3%*	i
CCc1ccc(C)c(OC(=O)c2cncc(Br)c2)c1	i	270.2	3.6	i	.	.
CCN(CC)CCCCCCCCOC(=O)c1cc(OC)c(OC)c(OC)c1	-5.37*	316.2	0.4	i	19.8%*	i
COc1ccc(-c2ccc3c(c2)O/C(=C\c2ccsc2)C3=O)cn1	.	i	-48.8	.	.	.
CCOC(=O)C(Cc1ccccc1)NC(=O)CCCC(=O)c1ccccc1 (centres undefined)	-5.91*	397.5	-7.3	i	45.4%*	i
CCCN1CCN(C(=O)C2CCN(S(=O)(=O)c3c(C)noc3/C=C/c3ccc(C)cc3)CC2)CC1	i	104.5	7.8	i	.	.
O=C(Nc1ccccc1Cl)c1ccc(S(=O)(=O)NCC2CCCO2)cc1 (centres undefined)	-6.42*	430.4	-0.8	i	30.9%*	i
Cn1c(SCc2ccc(C#N)cc2Cl)nc2ccccc21	-11.5*	433.0	4.5	i	3.8%*	i
COc1ccc(-c2ccc(NCCN3CCOCC3)nn2)cc1OC	i	163.5	2.2	i	.	.
O=C(COc1ccc2c3c(c(=O)oc2c1)CCCC3)N1CCN(c2ccccc2)CC1	i	i	27.1	i	.	.
Cc1c(NCc2cc(Cl)cc(Cl)c2O)c(=O)n(-c2ccccc2)n1C	-5.01*	443.6	-3.0	i	i	i
CCOC(=O)N1CCC(Nc2ncnc3c2cnn3-c2ccc(C)cc2C)CC1	-6.87*	541.9	-8.7	i	i	i
O=C(Nc1cccc(-c2nn[nH]n2)c1)c1csc2c1CCCC2	i	403.6	-5.2	i	.	.
Cc1cc(C)n(CCCNC(=O)c2ccc(C)c(S(=O)(=O)N3CCOCC3)c2)n1	i	78.2	12.4	i	.	.
O=C(Nc1ccc(S(=O)(=O)Nc2cnc3ccccc3n2)cc1)c1cc(F)c(F)cc1Cl	-6.57*	448.9	-3.5	i	27.0%*	i
Cc1ccc(-n2cccc2/C=C2/C(=N)N3C(=NC2=O)SN=C3S(C)(=O)=O)cc1Cl	i	347.9	16.5	i	.	.
CCOC(=O)c1sc2nc3n(c(=O)c2c1C)CCC3	i	161.7	12.0	i	.	.
